In PMC6128401 (Molecular pharmaceutics, 2017):

Tests used:
[1] = biological target: T1, A431-CCK2R cell line expressing the human CCK2R (Homo sapiens, UniProt P32239); assay: Cell uptake; assay type: cell-based; conditions: A431-CCK2R cells, 2 h incubation, 0.4 nM
T1 sequence (P32239 1-447): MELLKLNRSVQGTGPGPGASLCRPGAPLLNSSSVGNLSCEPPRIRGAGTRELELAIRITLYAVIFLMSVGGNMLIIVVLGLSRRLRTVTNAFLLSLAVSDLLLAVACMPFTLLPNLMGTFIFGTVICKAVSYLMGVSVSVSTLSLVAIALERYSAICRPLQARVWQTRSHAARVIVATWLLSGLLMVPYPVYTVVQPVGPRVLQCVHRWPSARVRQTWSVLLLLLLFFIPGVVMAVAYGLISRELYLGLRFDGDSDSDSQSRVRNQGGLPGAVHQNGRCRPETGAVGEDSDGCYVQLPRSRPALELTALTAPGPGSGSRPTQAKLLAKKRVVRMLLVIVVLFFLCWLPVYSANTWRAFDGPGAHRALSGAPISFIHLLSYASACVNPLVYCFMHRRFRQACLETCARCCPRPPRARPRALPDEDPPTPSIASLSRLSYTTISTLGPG
Outline: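 A431-CCK2R and A431-mock cells were cultured in DMEM with 10% FBS, penicillin/streptomycin/L-glutamine at 37°C, 5% CO₂. They were seeded at 1.0×10⁶ cells/well and grown 48 h to confluency. Peptides were labelled with ¹⁷⁷LuCl₃ (~50 GBq/µmol) in ascorbate buffer pH 5 with gentisic acid and L-Met, 80°C. Triplicate wells received ~100,000 cpm (0.4 nM) for 2 h. The internalized fraction was gamma-counted as % of total added.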

[2] = Chemical stability in phosphate buffered saline; assay type: physicochemical; conditions: PBS at RT, up to/after 4 h incubation
Outline: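 ¹⁷⁷Lu-labelled peptide (120 pmol/mL) was kept in phosphate buffered saline at room temperature. Aliquots were taken at intervals up to […] and analysed by HPLC for percentage intact radiopeptide relative to post-labelling radiochemical purity.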

[3] = Stability against enzymatic degradation in human serum; assay type: in vitro ADME
Outline: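 The ¹⁷⁷Lu-labelled peptide was incubated in human serum at 37°C and sampled at time points up to 24 h. Proteins were precipitated with acetonitrile (1:1.5) and centrifuged; supernatant was diluted 1:1 with water before HPLC for intact radiopeptide. Half-life came from first-order exponential decay fitting.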

[4] = assay type: physicochemical
Outline: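 Labelling used ~2 GBq ¹⁷⁷LuCl₃ in 1 mL dilute HCl, heated at 80°C for 15-25 min. Kits were stored up to 6 months; labelled product was held up to 48 h at room temperature or −20°C. Radiochemical purity was measured by RP-HPLC.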

A431-CCK2R xenografts [5] = assay: Biodistribution: uptake in receptor-positive tumour xenograft; assay type: in vivo, BALB/c nude mice; conditions: 30 min p.i.
Outline: (§1)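 Female and male BALB/c nude mice, 5-6 weeks old, carried A431-CCK2R and A431-mock xenografts in opposite flanks (2×10⁶ cells each). Tumours grew for ~14 days to ~0.2 g. Kit-prepared ¹⁷⁷Lu-peptide, 1 MBq (20 pmol; 50 GBq/µmol), was injected into the tail vein. Groups of five were killed at 30 min, 4 h, 1 d, 2 d, 3 d and 7 d; dissected tissues were gamma-counted and expressed as % IA/g.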

[6] = Biodistribution: uptake in normal organs and tissues; assay type: in vivo, BALB/c nude mice; conditions: 30 min p.i.
Outline: as §1

A431-CCK2R xenografts [7] = assay: Experimental radionuclide therapy, receptor-positive tumour growth; assay type: in vivo, BALB/c nude mice; conditions: for mean SGR A431-CCK2R: single i.v. treatment; for TVDT increase by a factor in comparison to the control group: A431-CCK2R tumours
A431-mock xenografts = assay: Experimental radionuclide therapy, receptor-negative tumour growth; assay type: in vivo, BALB/c nude mice; conditions: for mean SGR A431-mock: single i.v. treatment
[8] = Medullary toxicity: white blood cell and platelet counts; assay type: in vivo, BALB/c nude mice
Outline: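 Double-xenografted nude mice were dosed as in the therapy study (saline, 15 or 30 MBq i.v.), n=5. Weekly, 0.1 mL venous blood was drawn from the superficial temporal vein by lancet, up to eight samples per animal. White blood cells and platelets were counted on an automatic haematology analyser. Counts were expressed relative to basal values (week −2 = inoculation; week 0 = treatment).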

[9] = Renal toxicity: creatinine and urea in serum; assay type: in vivo, BALB/c nude mice
Outline: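 The same treated double-xenografted nude mice (saline, 15 or 30 MBq i.v.; n=5) gave weekly venous blood samples. Serum creatinine and urea were measured with specific kits on a semiautomatic biochemical analyser. Values were compared between treated and control groups over weeks from cell inoculation (week −2) onward.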

[10] = 15 MBq, one week after treatment
[11] = 15 MBq group, week 0 (week of treatment)
[12] = 15 MBq group, week -2 (cell inoculation)
[13] = 30 MBq group, week 0 (week of treatment)
[14] = 30 MBq group, week -2 (cell inoculation)

CCCC[C@H](NC(=O)[C@H](Cc1c[nH]c2ccccc12)NC(=O)[C@H]1CCCCNC(=O)[C@H](NC(=O)CN2CCN(CC(=O)O)CCN(CC(=O)O)CCN(CC(=O)O)CC2)CCC(=O)N[C@@H](C)C(=O)N[C@@H](Cc2ccc(O)cc2)C(=O)N1)C(=O)N[C@@H](CC(=O)O)C(=O)N[C@@H](Cc1ccccc1)C(N)=O [^177Lu-DOTA-cyclo-MG2, metal not drawn]
internalized radioligand fraction (% of total) [1]: 16.1±1.9% | RCP during incubation in PBS [2]: above 98% | half-life [3]: 17.8 h | mean RCP for the different time points after storage of the kits ([4]; kit storage up to 6 months, n=4): 97.8±1.3% | RCP after preparation ([4]; kit-prepared, directly after preparation): 97.8±1.3% | RCP at 24 h after preparation ([4]; stored at RT): 96.3±1.4% | maximal tumour uptake (A431-CCK2R xenografts [5]): 5.99 % IA/g | kidney uptake, maximal value [6]: 2.64 % IA/g | mean SGR A431-CCK2R (A431-CCK2R xenografts [7]; 15 MBq group (0.6 nmol)): 0.048±0.011 | mean SGR A431-CCK2R (A431-CCK2R xenografts [7]; 30 MBq group (1.2 nmol)): 0.033±0.002 | TVDT increase by a factor in comparison to the control group (A431-CCK2R xenografts [7]; high activity group (30 MBq)): 2.5 | TVDT increase by a factor in comparison to the control group (A431-CCK2R xenografts [7]; low activity group (15 MBq)): 1.7 | mean SGR A431-mock (A431-mock xenografts; 15 MBq group (0.6 nmol)): 0.068±0.005 | mean SGR A431-mock (A431-mock xenografts; 30 MBq group (1.2 nmol)): 0.042±0.004 | TVDT increase by a factor in comparison to the control group (A431-mock xenografts; A431-mock tumours, high activity group (30 MBq)): 1.8 | reduction in PLT counts compared to the basal value [8, 10]: 51.2-52.8% | reduction in WBC counts compared to the basal value [8, 10]: 37.8-40.8% | PLT value ([8]; 15 MBq, week 1 after treatment, reference 558-1,454): 531±45 ×10^9/L | decline of PLT value compared to the basal value ([8]; 30 MBq, after treatment): 44.8-58.0% | reduction of WBC value compared to the basal value ([8]; 30 MBq, week 1 after treatment): 67.2-70.9% | WBC value below the lower reference limit ([8]; 30 MBq, week 1 and 2 after treatment, reference 3.11-13.04): 2.17-2.94 ×10^9/L | PLT value below the reference values ([8]; 30 MBq, week 2 and 3 after treatment): 524-549 ×10^9/L | Creatinine (reference value 0.1-0.5) [9, 11]: 0.3 ± 0.1 mg/dL | Urea (reference value 17-38) [9, 11]: 25 ± 7 mmol/L | Creatinine (reference value 0.1-0.5) ([9]; 15 MBq group, week 1): 0.2 ± 0.1 mg/dL | Urea (reference value 17-38) ([9]; 15 MBq group, week 1): 27 ± 6 mmol/L | Creatinine (reference value 0.1-0.5) ([9]; 15 MBq group, week 2): 0.3 ± 0.2 mg/dL | Urea (reference value 17-38) ([9]; 15 MBq group, week 2): 34 ± 3 mmol/L | Creatinine (reference value 0.1-0.5) ([9]; 15 MBq group, week 3): 0.2 ± 0.1 mg/dL | Urea (reference value 17-38) ([9]; 15 MBq group, week 3): 34 ± 5 mmol/L | Creatinine (reference value 0.1-0.5) ([9]; 15 MBq group, week 4): 0.5 ± 0.2 mg/dL | Creatinine (reference value 0.1-0.5) ([9]; 15 MBq group, week 5): 0.7 mg/dL | Creatinine (reference value 0.1-0.5) ([9]; 15 MBq group, week -1): 0.2 ± 0.1 mg/dL | Urea (reference value 17-38) ([9]; 15 MBq group, week -1): 32 ± 2 mmol/L | Creatinine (reference value 0.1-0.5) [9, 12]: 0.1 ± 0.02 mg/dL | Urea (reference value 17-38) [9, 12]: 30 ± 4 mmol/L | urea above the upper limit of the reference value ([9]; 15 MBq, beginning from week 4 after treatment): 40 to 44 mmol/L | Creatinine (reference value 0.1-0.5) [9, 13]: 0.2 ± 0.1 mg/dL | Urea (reference value 17-38) [9, 13]: 27 ± 2 mmol/L | Creatinine (reference value 0.1-0.5) ([9]; 30 MBq group, week 1): 0.2 ± 0.1 mg/dL | Urea (reference value 17-38) ([9]; 30 MBq group, week 1): 37 ± 3 mmol/L | Creatinine (reference value 0.1-0.5) ([9]; 30 MBq group, week 2): 0.3 ± 0.2 mg/dL | Creatinine (reference value 0.1-0.5) ([9]; 30 MBq group, week -1): 0.3 ± 0.2 mg/dL | Urea (reference value 17-38) ([9]; 30 MBq group, week -1): 29 ± 4 mmol/L | Creatinine (reference value 0.1-0.5) [9, 14]: 0.2 ± 0.1 mg/dL | Urea (reference value 17-38) [9, 14]: 26 ± 3 mmol/L | urea levels above the reference limit ([9]; 30 MBq, beginning from week 2 after treatment): 39 to 63 mmol/L | creatinine levels above the reference limit ([9]; 30 MBq, beginning from week 3 after treatment): 0.6 to 0.8 mg/dL
